Assay results: ChEMBL document CHEMBL5346889, “Discovery of 4-oxo-N-phenyl-1,4-dihydroquinoline-3-carboxamide derivatives as novel anti-inflammatory agents for the treatment of acute lung injury and sepsis” (Eur J Med Chem, 2023)
The source made the active and inactive calls. No cut-off for these calls is given here.

How the values were obtained:
[1] = tested on: Mus musculus; experiment: Protection against LPS-induced sepsis in C57/BL6 mouse model assessed as reduction in weight loss at 20 mg/kg, po preincubated with compound followed by LPS stimulation for 1 hr and measured every 24 hrs by 6 days; format: functional, organism-based; conditions: time 6.0 day
Procedure, shortened: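 Sepsis model in C57BL/6 mice, n = 12 per group: oral 20 mg/kg, then intraperitoneal LPS 20 mg/kg 1 h later; saline control. Survival checked every 12 h and body weight every 24 h for 6 days.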

[2] = Cmax in rat at 1 mg/kg, iv; format: ADME, organism-based; parameters: dose 1 mg/kg, route iv; conditions: in vivo
Procedure, shortened: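 Rats dosed intravenously at 1 mg/kg or orally at 10 mg/kg; plasma pharmacokinetic parameters AUC(0-t), Tmax, T1/2, Cmax and oral bioavailability F derived from the two routes.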

[3] = tested on: Mus musculus; experiment: Protection against LPS-induced C57/BL6 mouse acute lung injury model assessed as improvement in alveolar wall thickening at 20 mg/kg via oral gavage preincubated for 30 mins followed by LPS stimulation for 6 hrs; format: functional, organism-based; conditions: time 6.5 hrs
Procedure, shortened: (§1)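 Mice dosed 20 mg/kg by gavage (dexamethasone 20 mg/kg comparator), intratracheal LPS 5 mg/kg 30 min later, killed at 6 h. Right upper lobe fixed in paraformaldehyde, H&E; lung wet/dry ratio; BALF protein, total cells and neutrophils counted; n = 5 mice per group, mean ± SEM.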

[4] = tested on: Mus musculus; experiment: Protection against LPS-induced C57/BL6 mouse acute lung injury model assessed as improvement in structural distruption of lung tissue at 20 mg/kg via oral gavage preincubated for 30 mins followed by LPS stimulation for 6 hrs; format: functional, organism-based; conditions: time 6.5 hrs; procedure, shortened: as §1
[5] = tested on: Mus musculus; experiment: Antiinflammatory activity in LPS-induced C57/BL6 mouse acute lung injury model assessed as decrease in TNF-alpha level in serum at 20 mg/kg via oral gavage preincubated for 30 mins followed by LPS stimulation for 6 hrs by ELISA; conditions: time 6.5 hrs
[6] = tested on: J774.A1; experiment: Antiinflammatory activity in LPS-induced mouse J774.A1 cells assessed as inhibition of LPS-induced IL-1 beta transcription preincubated for 0.5 hrs followed by LPS stimulation for 6 hrs by RT-qPCR method; format: functional, cell-based; conditions: dose 5-10 µM, time 6.5 hrs
Procedure, shortened: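 J774A.1 or THP-1 cells pretreated 0.5 h at 10 or 5 μM, then LPS 0.5 μg/mL for 6 h. TRIzol RNA; IL-6, TNF-α and IL-1β transcripts by RT-qPCR, normalized to β-actin and control; 3 independent experiments, mean ± SEM.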

[7] = tested on: Mus musculus; experiment: Protection against LPS-induced C57/BL6 mouse acute lung injury model assessed as reduction in number of total cells in BALF at 20 mg/kg via oral gavage preincubated for 30 mins followed by LPS stimulation for 6 hrs; format: functional, organism-based; conditions: time 6.5 hrs; procedure, shortened: as §1

SMILES: COc1cc2nccc(Oc3ccc(NC(=O)c4cn(-c5ccccc5)c5ccccc5c4=O)cc3)c2cc1OC
- Activity [1]: Active
- Cmax [2]: 1360 ng/mL
- Activity [3]: Active
- Activity [4]: Active
- Activity [5]: Active
- inhibition [6]: Dose-Dependent Effect
- Activity [7]: Active
